Data set [1] has as its system NCI-H460. The experiment in a line: Cytotoxicity against human NCI-H460 cells assessed as inhibition of cell viability at 10 uM by MTT assay. In kind it is functional. A digest of the protocol: (§1)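 Cells were grown in MEM with 10% FBS and antibiotics at 37 °C, 5% CO2, plated at 2.0 × 10^4 cells/well and grown for 72 h. Compound or 0.1% DMSO was added, then MTT (5 mg/mL) for 3 h at 37 °C, read at 570 nm (690 nm blank). […] Inhibition = (DMSO control − treated)/control; two experiments in duplicate.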

The subject of data set [2] is HT-29. The experiment in a line: Cytotoxicity against human HT-29 cells by MTT assay. In kind it is functional, cell-based. A digest of the protocol: as §1
The target in data set [3] is T1, Prostaglandin G/H synthase 1 (Ovis aries, UniProt P05979).
T1 sequence (P05979 whole entry): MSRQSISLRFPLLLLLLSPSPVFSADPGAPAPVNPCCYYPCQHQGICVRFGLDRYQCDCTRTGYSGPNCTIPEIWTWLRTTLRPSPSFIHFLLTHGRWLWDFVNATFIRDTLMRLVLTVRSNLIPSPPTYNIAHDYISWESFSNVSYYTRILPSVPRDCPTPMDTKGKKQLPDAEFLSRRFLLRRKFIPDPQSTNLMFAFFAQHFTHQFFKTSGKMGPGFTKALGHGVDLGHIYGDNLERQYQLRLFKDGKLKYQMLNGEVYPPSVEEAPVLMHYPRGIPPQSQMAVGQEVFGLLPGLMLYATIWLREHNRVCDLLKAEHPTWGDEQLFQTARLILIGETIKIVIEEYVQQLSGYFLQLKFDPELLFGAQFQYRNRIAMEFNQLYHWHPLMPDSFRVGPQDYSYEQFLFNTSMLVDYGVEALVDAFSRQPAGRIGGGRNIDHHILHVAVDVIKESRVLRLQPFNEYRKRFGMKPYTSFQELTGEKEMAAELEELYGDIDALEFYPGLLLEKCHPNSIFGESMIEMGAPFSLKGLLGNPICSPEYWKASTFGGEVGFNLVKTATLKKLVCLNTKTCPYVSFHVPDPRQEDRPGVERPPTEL
The experiment in a line: Inhibition of sheep COX1 by spectrophotometry.

The nature of data set [4]: Cytotoxicity against human HDF cells assessed as inhibition of cell viability at 100 uM by MTT assay. It is filed as cell-based. To be noted: read-out: INH. A digest of the protocol:
as §1

Data set [5] has as its system K562. The experiment in a line: Cytotoxicity against human K562 cells assessed as inhibition of cell viability at 10 uM by trypan blue dye exclusion.
Data set [6] concerns Rattus norvegicus. The experiment in a line: Antiinflammatory activity in Sprague-Dawley rat assessed as inhibition of carrageenan induced paw swelling at 70 mg/kg, po after 3 hrs.
Data set [7] relates to Rattus norvegicus. The experiment in a line: Antiinflammatory activity in Sprague-Dawley rat assessed as inhibition of carrageenan induced paw swelling at 70 mg/kg, po after 4 hrs.

Bounds are passed on as bounds.

For `CS(=O)(=O)c1ccc(C(=O)c2ccoc2)cc1`, the inhibition at 10 µM in data set [1] amounted to 6%; in data set [5] it was 8.3%. The IC50 in data set [2] stood at 104 µM; in data set [3], 150 µM. For the same compound, the cytotoxicity at 100 µM in data set [4] stood at 36.2%. For the same compound, the inhibition in vivo at 70 mg/kg was 27% in data set [6] and 22.2% in data set [7].

Take `CS(=O)(=O)c1ccc(C(=O)c2ccco2)cc1`: the inhibition at 10 µM in data set [1] came out at 3%; in data set [5], 8.3%. The 50% inhibitory concentration (IC50) in data set [2] was found to be 383 µM; in data set [3], 15.1 µM. Also, the cytotoxicity at 100 µM in data set [4] was 30.7%. The inhibition in vivo at 70 mg/kg in data set [6] was determined as 45.5%; in data set [7], 37.8%.

As for `CS(=O)(=O)c1ccc(C(=O)c2cccs2)cc1`, the figures for the inhibition at 10 µM in data set [1] and in data set [5] were 3% and 1%, respectively. This compound returned an IC50 in data set [2] of 122 µM. The cytotoxicity at 100 µM in data set [4] was 25.7%. Further, the figures for the inhibition in vivo at 70 mg/kg in data set [6] and in data set [7] were 59.7% and 56%, respectively.

On to `CS(=O)(=O)c1ccc(C(=O)c2ccsc2)cc1`, for which the inhibition at 10 µM in data set [1] turned out to be 2%; in data set [5] it was 14.6%. For the same compound, the 50% inhibitory concentration (IC50) in data set [2] is 75.7 µM; in data set [3] it was 144 µM. The cytotoxicity at 100 µM in data set [4] turned out to be 31.2%.

As to `CS(=O)(=O)c1ccc(C(=O)c2ccc(Br)cc2)cc1`, the inhibition at 10 µM in data set [1] was 12.7%; in data set [5], 6.2%. Moreover, the results for the IC50 in data set [2] and in data set [3] were 100 µM and 150 µM, respectively. In data set [4], the cytotoxicity at 100 µM was 29.4%. For the same compound, the figures for the inhibition in vivo at 70 mg/kg in data set [6] and in data set [7] were 22% and 8.1%, respectively.

`CS(=O)(=O)c1ccc(C(=O)c2ccc(F)cc2)cc1` displayed an IC50 in data set [3] of 107 µM.

For `CS(=O)(=O)c1ccc(-c2ccccn2)cc1`, the IC50 in data set [3] was 89.6 µM. In addition, the inhibition in vivo at 70 mg/kg in data set [6] came to 53.7%; in data set [7], 51.4%.

Regarding `CS(=O)(=O)c1ccc(Nc2ccc(F)cc2)cc1`, the inhibition at 10 µM in data set [1] came to 1.8%; in data set [5], 13.5%. Further, the IC50 worked out at 130 µM in data set [2] and 141 µM in data set [3]. Also, the cytotoxicity at 100 µM in data set [4] is 37.4%. Besides, the inhibition in vivo at 70 mg/kg in data set [6] is 41.9%; in data set [7], 32.6%.

Take `CS(=O)(=O)c1ccc(-n2cccc2)cc1`: the values for the inhibition at 10 µM in data set [1] and in data set [5] were 3% and 1%, respectively. For the same compound, the 50% inhibitory concentration (IC50) is 146 µM in data set [2] and 86 µM in data set [3]. Moreover, in data set [4], the cytotoxicity at 100 µM was determined as 28.9%.

Consider `CS(=O)(=O)c1ccc(-n2ccc3ccccc32)cc1`, for which the inhibition at 10 µM is 12.2% in data set [1] and 16.6% in data set [5]. For the same compound, the IC50 in data set [2] was 85 µM; in data set [3], 78.7 µM. In addition, the cytotoxicity at 100 µM in data set [4] was determined as 34.3%. The values for the inhibition in vivo at 70 mg/kg in data set [6] and in data set [7] were 48.7% and 46%, respectively.

For `Cn1cc(C(=O)c2ccc(S(C)(=O)=O)cc2)c2ccccc21`, the inhibition at 10 µM in data set [1] was 7%; in data set [5], 2.1%. Further, the results for the IC50 in data set [2] and in data set [3] were 70.4 µM and 76.4 µM, respectively. For the same compound, in data set [4], the cytotoxicity at 100 µM is 30.8%.

`CS(=O)(=O)c1ccc(C(=O)c2cccn2-c2ccccc2F)cc1`: the inhibition at 10 µM in data set [1] worked out at 13.3%; in data set [5], 2.1%. In addition, the figures for the IC50 in data set [2] and in data set [3] were 34.1 µM and 183 µM, respectively. For the same compound, in data set [4], the cytotoxicity at 100 µM turned out to be 45%. Also, the results for the inhibition in vivo at 70 mg/kg in data set [6] and in data set [7] were 13.7% and 4.4%, respectively.

On to `CS(=O)(=O)c1ccc(C(=O)c2ccn(-c3ccccc3F)c2)cc1`, for which the inhibition at 10 µM in data set [1] worked out at 54.8%; in data set [5], 12.5%. Besides, the 50% inhibitory concentration (IC50) in data set [2] turned out to be 96.1 µM; in data set [3], 34.6 µM. Moreover, the cytotoxicity at 100 µM in data set [4] was 13.4%.

`CS(=O)(=O)c1ccc(C(=O)c2c[nH]c3ccccc23)cc1`: the concentration for half-maximal inhibition (IC50) in data set [3] was determined as 26.7 µM.

As to `CS(=O)(=O)c1ccc(C2Oc3ccccc3-n3cccc32)cc1` (configuration not stated), the inhibition at 10 µM in data set [1] came to 6.6%; in data set [5] it was 13.5%. For the same compound, the values for the IC50 in data set [2] and in data set [3] were 100 µM and 177 µM, respectively. The cytotoxicity at 100 µM in data set [4] stood at 12.3%.

As to `CS(=O)(=O)c1ccc(N2CCN(c3ccc(F)cc3)CC2)cc1`, the results for the inhibition at 10 µM in data set [1] and in data set [5] were 3.1% and 17.7%, respectively. In addition, the values for the half-maximal inhibitory concentration (IC50) in data set [2] and in data set [3] were 65.8 µM and 80 µM, respectively. Also, in data set [4], the cytotoxicity at 100 µM came to 36.1%.

Consider `Cc1ccc(-c2cc(C(F)(F)F)nn2-c2ccc(S(N)(=O)=O)cc2)cc1` [CELECOXIB], for which the inhibition at 10 µM in data set [1] was 9.75%; in data set [5] it was 38.8%. It took 45.5 µM to reach half-maximal inhibition in data set [2] (IC50). Further, the cytotoxicity at 100 µM in data set [4] stood at 92%.

For the compound `CC(C)Cc1ccc([C@H](C)C(=O)O)cc1` [DEXIBUPROFEN], the inhibition in vivo at 70 mg/kg in data set [7] is 23.9%.

As to `CC(C)[C@H](CO)Nc1nc(Nc2cccc(Cl)c2)c2ncn(C(C)C)c2n1` [PURVALANOLA], the inhibition at 10 µM in data set [1] was found to be 3.98%; in data set [5], 75.1%. The compound also yielded a half-inhibitory concentration (IC50) in data set [2] of over 100 µM. For the same compound, in data set [4], the cytotoxicity at 100 µM stood at 88.6%.
